Results: ChEMBL document CHEMBL1145538, “In vitro inhibition of Streptococcus mutans biofilm formation on hydroxyapatite by subinhibitory concentrations of anthraquinones” (2007)
≈ marks a conversion by molar mass, not a printed value. Calls of active or inactive are those of the source. The calls are words filed in the database; no cut-off is given here.

Columns and labels:
Streptococcus mutans [1] = experiment: Activity against planktonic Streptococcus mutans LMG 14558; format: functional
Method in brief: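 S. mutans LMG 14558T, routinely grown in BHI broth at 37°C, was tested against planktonic cells by broth microdilution in 96-well microtiter plates to give the MIC in μg/ml. The modified microdilution was also run with and without 1.5 mM glutathione, 0.025% (wt/vol) cysteine or 10 mM mannitol as ROS scavengers, including in chemically defined M1 medium.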

Streptococcus mutans [2] = experiment: Effect on Streptococcus mutans LMG 14558 assessed as inhibition of biofilm formation in modified Robbin's device at 50 ug/ml relative to BHIS control; format: functional
Method in brief: (§1)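 S. mutans LMG 14558T grown at 37°C as biofilms on hydroxyapatite disks in modified Robbins' devices, in BHI plus 1% sucrose (BHIS) containing compound at the stated concentration. Biomass per disk is estimated by SYTO9 fluorescent staining and given as % of BHIS-only controls (avg ± SD). Significance by one-tailed independent-sample t test; P > 0.01 is not significant.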

Streptococcus mutans [3] = experiment: Effect on Streptococcus mutans LMG 14558 assessed as inhibition of biofilm formation in modified Robbin's device at 5 ug/ml relative to BHIS control; format: functional; method in brief: as §1
Streptococcus mutans [4] = experiment: Effect on Streptococcus mutans LMG 14558 assessed as inhibition of biofilm formation in modified Robbin's device at 0.1 ug/ml relative to BHIS control relative to BHIS control; format: functional; method in brief: as §1
Streptococcus mutans [5] = experiment: Effect on Streptococcus mutans LMG 14558 assessed as inhibition of biofilm formation in modified Robbin's device at 1200 ug/ml relative to BHIS control; format: functional; method in brief: as §1
Streptococcus mutans [6] = experiment: Decrease in membrane fluidity of Streptococcus mutans LMG 14558 using pyrene in BHI medium at 5 ug/ml relative to BHI control; format: functional; set-up: scale not given: the % may be the effect or the level left
Method in brief: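 Relative membrane fluidity (lateral diffusion) of S. mutans LMG 14558T grown in BHI with or without 5 μg/ml compound, read as pyrene intermolecular excimer-to-monomer fluorescence intensity ratio at constant temperature. Relative fluidity F = (Ie/Im treated)/(Ie/Im untreated) × Fr, with untreated BHI-grown cells set to Fr = 1.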

Streptococcus mutans [7] = experiment: Effect on Streptococcus mutans LMG 14558 assessed as inhibition of biofilm formation in modified Robbin's device at 2 ug/ml relative to BHIS control; format: functional; method in brief: as §1
Streptococcus mutans [8] = experiment: Susceptibility of Streptococcus mutans LMG 14558 in BHIS medium assessed as increase in biofilm formation at 5 ug/ml in presence of 0.025% cysteine; format: functional, organism-based
Streptococcus mutans [9] = experiment: Effect on Streptococcus mutans LMG 14558 assessed as inhibition of biofilm formation in modified Robbin's device at 0.5 ug/ml relative to BHIS control; format: functional; method in brief: as §1
Streptococcus mutans [10] = experiment: Effect on Streptococcus mutans LMG 14558 assessed as inhibition of biofilm formation in modified Robbin's device at 1 ug/ml relative to BHIS control; format: functional; method in brief: as §1
Streptococcus mutans [11] = experiment: Effect on Streptococcus mutans LMG 14558 assessed as inhibition of biofilm formation in modified Robbin's device at 1333 ug/ml relative to BHIS control; format: functional; method in brief: as §1

SMILES	MIC (Streptococcus mutans [1]) [µg/mL]	inhibition at 5 µg/mL (Streptococcus mutans [3]) [%]	other results
O=C1c2cccc(O)c2C(=O)c2c(O)cc(CO)cc21 [ALOE-EMODIN]	> 250	–	inhibition at 50 µg/mL (Streptococcus mutans [2]): 99.2%
O=C1c2ccc(O)cc2C(=O)c2ccc(O)cc21 [ANTHRAFLAVICACID]	250 (≈ 1040 µM)	98.2	–
Cc1c(C(=O)O)c(O)cc2c1C(=O)c1c(O)c([C@@H]3O[C@H](CO)[C@@H](O)[C@H](O)[C@H]3O)c(O)c(O)c1C2=O [CARMINIC ACID]	> 250	66.5	–
N=C(NCCCCCCNC(=N)NC(=N)Nc1ccc(Cl)cc1)NC(=N)Nc1ccc(Cl)cc1 [CHLORHEXIDINE]	2 (≈ 3.96 µM)	–	inhibition at 0.1 µg/mL (Streptococcus mutans [4]): 104%; inhibition at 1200 µg/mL (Streptococcus mutans [5]): 34.5%
Cc1cc(O)c2c(c1)C(=O)c1cccc(O)c1C2=O [CHRYSOPHANOL]	250 (≈ 983 µM)	75	–
O=C1c2cccc(O)c2C(=O)c2c(O)cccc21 [DANTHRON]	250 (≈ 1040 µM)	91.3	–
Cc1cc(O)c2c(c1)C(=O)c1cc(O)cc(O)c1C2=O [EMODIN]	> 250	10.9	Activity (Streptococcus mutans [6]): 21.2%; inhibition at 0.1 µg/mL (Streptococcus mutans [4]): 101%; inhibition at 2 µg/mL (Streptococcus mutans [7]): 52.1%; Activity (Streptococcus mutans [8]): inactive; inhibition at 0.5 µg/mL (Streptococcus mutans [9]): 85.7%; inhibition at 1 µg/mL (Streptococcus mutans [10]): 79%
Cc1cc(O)c2c(=O)c3c(O)cc(O)c4c5c(O)cc(O)c6c(=O)c7c(O)cc(C)c8c1c2c(c34)c(c78)c65 [HYPERICIN]	250 (≈ 496 µM)	47.8	Activity (Streptococcus mutans [6]): 35.6%
COc1cc(O)c2c(c1)C(=O)c1cc(C)cc(O)c1C2=O [PHYSCION]	> 250	120	–
O=C1c2ccccc2C(=O)c2c(O)ccc(O)c21 [QUINIZARIN]	250 (≈ 1040 µM)	80	–
O=C(O)c1cc(O)c2c(c1)C(=O)c1cccc(O)c1C2=O [RHEIN]	10 (≈ 35.2 µM)	75.2	–
O=C(O)c1cc(O)c2c(c1)C(C1c3cccc(O)c3C(=O)c3c(O)cc(C(=O)O)cc31)c1cccc(O)c1C2=O (stereo not given) [SENNIDIN A]	> 250	83.7	–
Oc1cc(Cl)ccc1Oc1ccc(Cl)cc1Cl [TRICLOSAN]	16 (≈ 55.3 µM)	78.1	inhibition at 1333 µg/mL (Streptococcus mutans [11]): 10.9%
